Reference: ChEMBL document CHEMBL1156160, “The introduction of P4 substituted 1-methylcyclohexyl groups into Boceprevir: a change in direction in the search for a second generation HCV NS3 protease inhibitor” (Bioorg Med Chem Lett, 2010)

Key:
[1] = Inhibition of HCV NS4A tagged recombinant single chain NS3 protease after 15 mins; design: species or system Hepacivirus hominis
Hepatitis C virus = test: Antiviral activity against HCV in human hepatoma cells assessed as inhibition of RNA replication by replicon assay; type: functional, Hepacivirus hominis
[2] = Selectivity for HCV NS3 protease over human neutrophil elastase
How it was run: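 Ratio of inhibitory activity against human neutrophil elastase to that against HCV protease (HNE/HCV), taken as selectivity. HCV activity was from a continuous protease assay using NS4A-tethered single-chain NS3 serine protease, giving Ki* as the equilibrium constant for reversible covalent binding of the electrophilic ketone to the active-site serine. Compounds were tested as P1-epimer diastereomer mixtures.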

Row | Compound | Ki [1] [nM] | EC90 (Hepatitis C virus) [nM] | Ratio [2]
1 | CC(C)(C)[C@H](NC(=O)NC1(Cc2ccc3ccccc3c2)CCCCC1)C(=O)N1C[C@H]2[C@@H]([C@H]1C(=O)NC(CC1CC1)C(=O)C(N)=O)C2(C)C (stereo partly drawn) | 300 | – | –
2 | CC(C)(C)[C@H](NC(=O)NC1(c2ccccc2)CCCCC1)C(=O)N1C[C@H]2[C@@H]([C@H]1C(=O)NC(CC1CC1)C(=O)C(N)=O)C2(C)C (stereo partly drawn) | 47 | 400 | 320
3 | CC(C)(C)[C@H](NC(=O)NC1(Cc2cccc(O)c2)CCCCC1)C(=O)N1C[C@H]2[C@@H]([C@H]1C(=O)NC(CC1CC1)C(=O)C(N)=O)C2(C)C (stereo partly drawn) | 9 | 70 | –
4 | CCC(c1ccccc1)C1(NC(=O)N[C@H](C(=O)N2C[C@H]3[C@@H]([C@H]2C(=O)NC(CC2CC2)C(=O)C(N)=O)C3(C)C)C(C)(C)C)CCCCC1 (stereo partly drawn) | 20 | 400 | 1500
5 | CC(C)(C)[C@H](NC(=O)NC1(Cc2ccccc2O)CCCCC1)C(=O)N1C[C@H]2[C@@H]([C@H]1C(=O)NC(CC1CC1)C(=O)C(N)=O)C2(C)C (stereo partly drawn) | 19 | 150 | 440
6 | CC(C)(C)[C@H](NC(=O)NC1(C(O)c2ccccc2)CCCCC1)C(=O)N1C[C@H]2[C@@H]([C@H]1C(=O)NC(CC1CC1)C(=O)C(N)=O)C2(C)C (stereo partly drawn) | 11 | 400 | 1170
7 | CC(C)(C)[C@H](NC(=O)NC1(Cc2ccccc2)CCCCC1)C(=O)N1C[C@H]2[C@@H]([C@H]1C(=O)NC(CC1CC1)C(=O)C(N)=O)C2(C)C (stereo partly drawn) | 12 | 85 | 395
8 | CC(C)(C)[C@H](NC(=O)NC1(Cc2cccnc2)CCCCC1)C(=O)N1C[C@H]2[C@@H]([C@H]1C(=O)NC(CC1CC1)C(=O)C(N)=O)C2(C)C (stereo partly drawn) | 25 | 400 | 200
9 | CC(C)(C)[C@H](NC(=O)NC1(Cc2ccccn2)CCCCC1)C(=O)N1C[C@H]2[C@@H]([C@H]1C(=O)NC(CC1CC1)C(=O)C(N)=O)C2(C)C (stereo partly drawn) | 7 | 180 | –
10 | CC(C)(C)[C@H](NC(=O)NC1(Cc2ccccc2)CCCCCC1)C(=O)N1C[C@H]2[C@@H]([C@H]1C(=O)NC(CC1CC1)C(=O)C(N)=O)C2(C)C (stereo partly drawn) | 78 | 700 | 73
11 | CC(C)(C)[C@H](NC(=O)NC1(Cc2cccc3ccccc23)CCCCC1)C(=O)N1C[C@H]2[C@@H]([C@H]1C(=O)NC(CC1CC1)C(=O)C(N)=O)C2(C)C (stereo partly drawn) | 44 | 400 | 470
12 | C=CCNC(=O)C(=O)C(CCC)NC(=O)[C@@H]1[C@@H]2[C@H](CN1C(=O)[C@@H](NC(=O)NC(C)(C)C)C1CCCCC1)C2(C)C (stereo partly drawn) | 280 | – | –
13 | CCCC(NC(=O)[C@@H]1[C@@H]2[C@H](CN1C(=O)[C@@H](NC(=O)NC(C)(C)C)C1CCCCC1)C2(C)C)C(=O)C(N)=O (stereo partly drawn) | 100 | – | –

Other lines, results leading:

Row | Ki [1] [nM] | EC90 (Hepatitis C virus) [nM] | Ratio [2] | Compound
14 | 3 | 80 | – | CC(C)(C)[C@H](NC(=O)NC1(CS(=O)(=O)C(C)(C)C)CCCCC1)C(=O)N1C[C@H]2[C@@H]([C@H]1C(=O)NC(CC1CCC1)C(=O)C(N)=O)C2(C)C (stereo partly drawn)
15 | 4 | 500 | 200 | CC(C)(C)[C@H](NC(=O)NC1(CS(=O)(=O)Cc2ccco2)CCCCC1)C(=O)N1C[C@H]2[C@@H]([C@H]1C(=O)NC(CC1CC1)C(=O)C(N)=O)C2(C)C (stereo partly drawn)
16 | 11 | 400 | 290 | CCS(=O)(=O)CC1(NC(=O)N[C@H](C(=O)N2C[C@H]3[C@@H]([C@H]2C(=O)NC(CC2CC2)C(=O)C(N)=O)C3(C)C)C(C)(C)C)CCCCC1 (stereo partly drawn)
17 | 10 | 400 | 260 | Cc1cc(S(=O)(=O)CC2(NC(=O)N[C@H](C(=O)N3C[C@H]4[C@@H]([C@H]3C(=O)NC(CC3CC3)C(=O)C(N)=O)C4(C)C)C(C)(C)C)CCCCC2)co1 (stereo partly drawn)
18 | 5 | 90 | 1200 | CCS(=O)(=O)CC1(NC(=O)N[C@H](C(=O)N2C[C@H]3[C@@H]([C@H]2C(=O)NC(CC2CCC2)C(=O)C(N)=O)C3(C)C)C(C)(C)C)CCCCC1 (stereo partly drawn)
19 | 10 | 300 | 1570 | CC(C)(C)[C@H](NC(=O)NC1(CS(=O)(=O)c2ccccn2)CCCCC1)C(=O)N1C[C@H]2[C@@H]([C@H]1C(=O)NC(CC1CCC1)C(=O)C(N)=O)C2(C)C (stereo partly drawn)
20 | 15 | > 1000 | – | CC(C)(C)[C@H](NC(=O)NC1(CO)CCCC1)C(=O)N1C[C@H]2[C@@H]([C@H]1C(=O)NC(CC1CC1)C(=O)C(N)=O)C2(C)C (stereo partly drawn)
21 | 12 | 100 | – | CC(C)(C)[C@H](NC(=O)NC1(CS(=O)(=O)C(C)(C)C)CCCCC1)C(=O)N1C[C@H]2[C@@H]([C@H]1C(=O)NC(CC1CC1)C(=O)C(N)=O)C2(C)C (stereo partly drawn)
22 | 11 | 100 | – | CC(C)(C)[C@H](NC(=O)NC1(Cc2ccco2)CCCCC1)C(=O)N1C[C@H]2[C@@H]([C@H]1C(=O)NC(CC1CC1)C(=O)C(N)=O)C2(C)C (stereo partly drawn)
23 | 15 | 250 | 155 | CC1(NC(=O)N[C@H](C(=O)N2C[C@H]3[C@@H]([C@H]2C(=O)NC(CC2CC2)C(=O)C(N)=O)C3(C)C)C(C)(C)C)CCCCCC1 (stereo partly drawn)
24 | 24 | 200 | 110 | CC1(NC(=O)N[C@H](C(=O)N2C[C@H]3[C@@H]([C@H]2C(=O)NC(CC2CC2)C(=O)C(N)=O)C3(C)C)C(C)(C)C)CCC1 (stereo partly drawn)
25 | 10 | 200 | – | CC1(NC(=O)N[C@H](C(=O)N2C[C@H]3[C@@H]([C@H]2C(=O)NC(CC2CC2)C(=O)C(N)=O)C3(C)C)C(C)(C)C)CCCC1 (stereo partly drawn)
26 | 6 | 1000 | 200 | CC(C)(C)[C@H](NC(=O)NC1(CS(=O)(=O)c2cccc(O)c2)CCCCC1)C(=O)N1C[C@H]2[C@@H]([C@H]1C(=O)NC(CC1CC1)C(=O)C(N)=O)C2(C)C (stereo partly drawn)
27 | 4 | 500 | 2400 | CC(C)(C)[C@H](NC(=O)NC1(CS(C)(=O)=O)CCCCC1)C(=O)N1C[C@H]2[C@@H]([C@H]1C(=O)NC(CC1CCC1)C(=O)C(N)=O)C2(C)C (stereo partly drawn)
28 | 2 | 300 | 460 | CC(C)(C)[C@H](NC(=O)NC1(CS(C)(=O)=O)CCCCC1)C(=O)N1C[C@H]2[C@@H]([C@H]1C(=O)NC(CC1CC1)C(=O)C(N)=O)C2(C)C (stereo partly drawn)
29 | 3 | 100 | – | CC(C)(C)[C@H](NC(=O)NC1(CS(=O)(=O)c2ccccc2)CCCCC1)C(=O)N1C[C@H]2[C@@H]([C@H]1C(=O)NC(CC1CC1)C(=O)C(N)=O)C2(C)C (stereo partly drawn)
30 | 140 | – | – | CC(C)(C)[C@H](NC(=O)NC1(CN)CCCC1)C(=O)N1C[C@H]2[C@@H]([C@H]1C(=O)NC(CC1CC1)C(=O)C(N)=O)C2(C)C (stereo partly drawn)
31 | 16 | 250 | – | CC1(NC(=O)N[C@H](C(=O)N2C[C@H]3[C@@H]([C@H]2C(=O)NC(CC2CC2)C(=O)C(N)=O)C3(C)C)C(C)(C)C)CCCCC1 (stereo partly drawn)
32 | 10 | 100 | – | CC(C)(C)[C@H](NC(=O)NC1(Cc2ccsc2)CCCCC1)C(=O)N1C[C@H]2[C@@H]([C@H]1C(=O)NC(CC1CC1)C(=O)C(N)=O)C2(C)C (stereo partly drawn)
